From PubChem
NF-kB neuron act: compounds increasing NF-kB expression in human neuronal cells; fold change at 12.5 µM; 1.6% of 190,000 active; NF-kB reporter expression; active compounds read high; AID 1239; in the data active means fold change above about 3.3
STAT3 act: increases IL-6 driven STAT3 reporter signal. U3A cells, IL-6 STAT3-luciferase reporter, luminescence; 100% = signal with IL-6 EC80 alone. activation (% of control), % at 5.6 µM. 0.91% of 190,000 active. AID 871;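 active means activation above the screen-wide mean of compound activation plus 3 SD, cut at about 130% in these data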;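 further: 0% = background luminescence of wells with medium and substrate only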
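Test system: Human STAT1-deficient U3A cells with stable STAT3-luciferase reporter | Also added: Interleukin-6, 33 ng/mL | Timing: Compound pre-incubation 1 h before IL-6, then 6 h stimulation at 37 °C | Technique: Luciferase reporter luminescence | Read-out: Percent of IL-6-only median luminescence | Benchmarks: IL-6-only wells as 100% reference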
STAT3 blocker: inhibitors of IL-6 induced STAT3 signaling | U3A cells, IL-6 STAT3-luciferase reporter, luminescence; host cell line lacks STAT1 | inhibition, % at 5.5 µM | 0.89% of 190,000 active | AID 862;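 active means inhibition above the mean inhibition across all screened compounds plus 3 SD, cut at about 44% in these data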;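 further: 0% = DMSO only wells and 100% = 100 µM nifuroxazide control wells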
APP 5'UTR act: APP 5'UTR luciferase reporter activation | SH-SY5Y APP 5'UTR luciferase reporter, luminescence; zero percent = DMSO vehicle wells | activation, % at 2 µM | AID 1276 | 1% of 190,000 active;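 active means activation above a set limit, based on mean plus 3 SD of controls, cut at about 140% in these data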
STAT1 activator: STAT1 signaling activation. NIH 3T3 STAT1-luciferase reporter, IFN-gamma, luminescence; 100% = IFN-gamma alone, no compound. 2.6% of 200,000 active. activation (% of control), % at 5.5 µM. AID 932;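 active means activation above the screen-wide mean activation plus 3 SD, cut at about 130% in these data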;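 further: raw ratio to IFN-gamma control signal so 100% means no change and 0% no light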
STAT1 blocker: inhibitors of IFN-gamma induced STAT1 signaling; NIH 3T3 STAT1-luciferase reporter, luminescence; inhibition, % at 5.5 µM; 0.35% of 200,000 active;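 active means inhibition above a set limit, the mean inhibition across all tested compounds plus 3 SD, cut at about 34% in these data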;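 further: 0% = IFN-gamma with DMSO and 100% = IFN-gamma with 300 µM nifuroxazide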
An asterisk follows results filed as active; . = no result shown. The list is not random: actives were taken first. Their share in the collection is about 5.1%.

SMILES	NF-kB neuron act	STAT3 act	STAT3 blocker	APP 5'UTR act	STAT1 activator	STAT1 blocker
O=C(CCCCl)Oc1ccc2cc(-c3ccc4ccccc4n3)c(=O)oc2c1	1.2	109	-7	36	115	-17
CS(=O)(=O)c1ccc2nc(NC(=O)C3CCCO3)sc2c1 (stereo not drawn)	0.98	99	4	32	124	-29
COc1cc([N+](=O)[O-])ccc1N/C=C/C(=O)c1cccs1	4.3*	44	73*	136*	58	47*
c1ccc(-c2nc(-c3ccccn3)no2)cc1	1.8	20	98*	64	47	62*
Cc1onc(-c2c(Cl)cccc2Cl)c1C(=O)c1c[nH]c(C(=O)NCC2CCCO2)c1 (stereo not drawn)	1	101	6	30	103	-4
CCc1c(C)sc(NC(=O)C2CC2)c1C(=O)OC(C)C	0.93	99	4	13	104	-4
O=C(Nc1cccc(Cl)c1)Nc1nc(-c2ccc(Cl)cc2)cs1	1.2	78	33	5	85	16
CCCCOCCCNC(=O)c1ccc(OC)cc1	1.2	97	11	-11	99	1
CC(C)C(=O)Nc1cccc(NC(=O)c2cc3ccccc3o2)c1	1.5	94	10	36	130*	-31
c1cc2c(cc1Nc1nc(-c3ccc4c(c3)OCO4)cs1)OCCO2	1.2	92	9	25	137*	-40
COc1ccccc1NC(=O)c1cc(Br)ccc1Cl	1	84	21	4	105	-7
CCc1nc(Nc2ccncc2)c2oc3ccccc3c2n1	3.6*	97	10	27	86	15
CN=c1scc(C)n1/N=C/c1ccc(O)cc1O	3.8*	52	61*	156*	49	56*
Cc1ccc(S(=O)(=O)NCCCN2CCOCC2)cc1C	1.4	97	8	3	97	2
CC(=O)c1cnc2sccn2c1=O	1.1	102	0	4	101	-1
O=C(O)c1ccc(N2CC3CC(C2)c2cccc(=O)n2C3)c(NC(=S)Nc2ccc(Br)cc2)c1 (stereo not drawn)	3.9*	83	22	12	95	4
CC[n+]1c(/C=C2/C=C(C)CC(C)(C)C2)sc2ccc(OC)cc21	0.95	54	58*	0	76	26
C=C(C)COc1ccc2c3c(c(=O)oc2c1OCC(=C)C)CCC3	3.5*	98	7	-12	100	0
COC(=O)CC/C(O)=C1\C(=O)CC(C)(C)CC1=NCc1nc2ccccc2[nH]1	1	99	6	-2	95	4
c1ccc(CN=C2NN=C(c3ccccc3)CS2)cc1	1.9	111	-11	19	138*	-42
CCOc1ccc2nc(N3CCC(C(=O)N4CCN(C5CCCCC5)CC4)CC3)sc2c1	1	84	24	12	117	-19
O=C(Nn1c(SCc2cccc([N+](=O)[O-])c2)nc2ccccc2c1=O)c1ccccc1	0.96	121	-18	119	150*	-56
COCC(=O)N(CCc1ccc(OC)cc1)Cc1nc2ccccc2c(=O)[nH]1	0.99	106	-1	.	95	6
O=C(c1ccco1)[C@@H]1[C@@H]2C(=O)N(c3ccc(F)cc3)C(=O)[C@@H]2[C@H]2C=Cc3ccccc3N21	1.1	109	-4	21	88	14
COc1cccc2sc(NNC(=O)COc3ccccc3)nc12	1.1	100	7	12	102	-4
SMILES	NF-kB neuron act	STAT3 act	STAT3 blocker	APP 5'UTR act	STAT1 activator	STAT1 blocker
CN(C)CCCN(C(=O)/C=C/c1cccs1)c1nc2c(F)cccc2s1	5.4*	98	13	29	99	0
Cc1ccc(-n2c(=O)[nH]c3ncccc3c2=O)cc1	1.1	101	4	8	102	-4
c1ccc(CNc2ncnc3nc[nH]c23)nc1	1.5	96	13	7	100	0
CC(=O)N=C(N)Sc1nc2ccccc2[nH]1	2.7	102	0	63	134*	-37
O=C(NCc1cccnc1)C(=O)Nc1nc2ccccc2s1	1.5	105	-5	7	139*	-41
O=C(Nc1ccccc1)c1ccc(OC(=O)c2cc3ccccc3o2)cc1	1.8	109	-4	6	104	-4
O=C(CC1CCCC1)Nc1nnc(C2CC2)s1	1.5	106	-2	16	110	-12
